KCNQ1 block: inhibitors of human KCNQ1 potassium channel; P51787; CHO-K1 KCNQ1, FluxOR thallium flux fluorescence; hits give high values; B-score at 10 µM; 310,000 compounds, 1.3% hits; AID 2642;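 active = compounds whose thallium flux B-score, printed positive for inhibition, exceeds three library SD while starting fluorescence stays within three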;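 note: channel opened by potassium depolarization with thallium stimulus after 20 min compound exposure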
KCNK9 inh: human KCNK9 channel inhibition | AID 488922 | 310,000 compounds, 1.2% hits | Q9NPC2 | B-score at 10 µM | HEK293 KCNK9, FluxOR thallium flux fluorescence; hits give low values;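 active = ratio B-score over 3 SD below the library mean, with starting fluorescence within 5 SD of its mean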;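 note: negative B-score means less thallium flux so channel inhibition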
KCNQ1 act: potentiators or activators of human KCNQ1 potassium channel; AID 2648; CHO-K1 KCNQ1, thallium flux FluxOR fluorescence; hits give high values; B-score at 10 µM; P51787; 310,000 compounds, 0.35% hits;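 active = fluorescence ratio B-score, a plate-corrected score, at least three library SD, with initial intensity B-score within 5 SD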
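assay system = CHO-K1 cells stably expressing KCNQ1 | medium = assay buffer, equal DMSO in all wells | timing = 37 °C overnight plating, 90-min dark dye load, 20-min compound pretreatment | measured by = kinetic FluxOR thallium fluorescence, 10-s 1-Hz baseline, 110-s post-stimulus read | measure = fluorescence change relative to baseline, converted to B score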
hERG protect: shields human hERG channel from block by proarrhythmic agents | CHO-hERG, FluxOR thallium flux, dofetilide IC70 present | activation (rescue from dofetilide block), less the hit threshold, % at 10 µM | 310,000 compounds, 0.51% hits | Q12809;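 active = activation above the mean of controls blocked by dofetilide plus 5 SD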;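 note: thallium influx through hERG after potassium depolarization seen as dye fluorescence rise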
Kir21 inh: blocks the mouse Kir2.1 inward-rectifier potassium channel. P35561. HEK293-Kir2.1, FluxOR thallium flux fluorescence; hits give low values. B-score at 10 µM. 310,000 compounds, 0.85% hits;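 active = fluorescence ratio B-score at or below minus 3 SD of library scores, with starting-brightness B-score within 2 SD, cut at about -4.2 in these data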;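 note: channel flux triggered by added potassium and thallium sulfate stimulus; B-score of peak minus minimum fluorescence over baseline after thallium stimulus; more negative B-score means stronger Kir2.1 block with less thallium influx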
KCNK3 inh: human KCNK3 channel inhibition, primary screen; O14649; CHO-KCNK3 thallium flux, FluxOR fluorescence; hits give low values; B-score at 10 µM; 340,000 compounds, 0.84% hits; AID 602410;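 active = B-score under library mean minus 4 SD, starting fluorescence ratio at most library mean plus 5 SD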;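 note: more negative B-score means stronger inhibition of thallium flux through KCNK3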
KCNQ1 inh valid: human KCNQ1 channel inhibition, validation assay; shares compounds with KCNQ1 block; KCNQ1 cell line, FluxOR thallium flux fluorescence; inhibition, % at 10 µM; 1,600 compounds, 93% hits; AID 588353;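 active = primary screen active, with duplicate mean exceeding buffer control mean plus 3 SD of buffer wells, cut at about 28% in these data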
CHO Tl flux: counter-screen for KCNQ1 inhibitors: effect in parental CHO cells. shares compounds with KCNQ1 block. parental CHO-K1, FluxOR thallium flux fluorescence ratio; hits give low values; zero means no signal rise above baseline. fluorescence ratio (Tl flux) at 10 µM. 1,600 compounds, 21% hits. AID 588366;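 active = mean of duplicate thallium-flux fluorescence ratios in parental host cells more than 5 SD below the buffer control mean, cut at about 0.38 in these data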;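 note: ratio is peak minus minimum fluorescence divided by baseline fluorescence; actives read low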
KCNQ1 ephys val: confirmation of human KCNQ1 potassium channel inhibitors by electrophysiology. calls only at 10 µM. KCNQ1-CHO cells, automated patch clamp current. shares compounds with KCNQ1 block. 490 compounds, 20% hits;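 active = KCNQ1 current drop exceeding 3 SD of negative control wells, seen in both duplicate runs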;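 note: steady state current during a 2 s step from -80 to +40 mV; negative values mean current inhibition and positive values mean potentiation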
KCNQ2 spec: KCNQ1 inhibitor that also blocks rat KCNQ2 channel; 1,600 compounds, 71% hits; shares compounds with KCNQ1 block; AID 651746; inhibition, % at 10 µM; KCNQ2 cells, FluxOR thallium flux fluorescence;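 active = mean percent inhibition of the KCNQ2 thallium signal more than 5 SD above the buffer-only control wells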;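 note: KCNQ2 expressed in CHO cells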
KCNQ1-KCNE1 inh: human KCNQ1/KCNE1 inhibition in KCNQ1 specificity screen. shares compounds with KCNQ1 block. inhibition, % at 10 µM. 1,600 compounds, 77% hits. AID 652147. KCNQ1/KCNE1 cells, FluxOR thallium flux fluorescence;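 active = mean percent inhibition of duplicate wells above the buffer-only control mean plus 3 SD of those controls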
Each line names hits and unclear results; the compound was inactive in the other large screens (follow-up assays come after a bar, where shown). Shown are actives, neighbours in structure and some others; about 3.7% of the full set was active somewhere.

O=[N+]([O-])c1ccc2nc(NS(=O)(=O)c3ccccc3[N+](=O)[O-])sc2c1	none
O=C(c1ccc2c(c1)OCO2)C1CCCN(Cc2cccc(C(F)(F)F)c2)C1 (stereo not drawn)	KCNQ1 block 7 | KCNQ1 inh valid 88 | CHO Tl flux inactive | KCNQ1 ephys val inactive | KCNQ2 spec 96% | KCNQ1-KCNE1 inh 97%
CC1CCCC(NC(=S)Nc2cccc(S(=O)(=O)N(C)C)c2)C1C (stereo not drawn)	KCNQ1 block 8 | KCNQ1 inh valid 35 | CHO Tl flux inactive | KCNQ2 spec inactive | KCNQ1-KCNE1 inh inactive
COc1ccc(Br)cc1CNC(=O)C1CCN(S(=O)(=O)N2CCCCC2)CC1	none
O=C(O)CSCc1nc2cccnc2n1C1CCCCC1	none
CCN(CC(=O)Nc1c(F)cccc1F)C(=O)c1ccc(C#N)cc1	none
COc1cc2c(cc1OC)C(c1ccccc1)N(C(=O)c1ccccc1)CC2 (stereo not drawn)	none
CC1Cc2ccccc2N1C(=O)CNc1ccccc1N1CCCCC1 (stereo not drawn)	KCNQ1 block 7 | KCNQ1 inh valid 81.0 | CHO Tl flux inactive | KCNQ2 spec 100.7% | KCNQ1-KCNE1 inh 86.0%
COc1cccc(COC(=O)c2c(C)nn(-c3ccccc3)c2Cl)c1OC	KCNQ1 block 7 | KCNQ1 inh valid 114 | CHO Tl flux inactive | KCNQ1 ephys val inactive | KCNQ2 spec 116% | KCNQ1-KCNE1 inh 99%
CCC(C)c1ccc(NC(=O)NCc2cccnc2)cc1 (stereo not drawn)	none
C/C(=N\NC(=O)c1ccccc1F)c1cccc(NC(=O)c2ccc(C)cc2)c1	none
O=C(COC(=O)/C=C/c1ccc([N+](=O)[O-])cc1)NCc1ccco1	none
NCCOc1ccc(C23CC4CC(CC(C4)C2)C3)cc1	KCNQ1 block 7, Kir21 inh -4.73 | KCNQ1 inh valid 147.0 | CHO Tl flux inactive | KCNQ1 ephys val active | KCNQ2 spec inactive | KCNQ1-KCNE1 inh inactive
O=C(c1cnn2c(-c3ccccc3)cc(-c3ccccc3)nc12)N1CCN(Cc2ccccc2)CC1	KCNQ1 block 7 | KCNQ1 inh valid 130 | CHO Tl flux 0.31 | KCNQ2 spec 154% | KCNQ1-KCNE1 inh active
COc1ccccc1CCC(=O)OCC(=O)NC1CCCC1	none
CCc1c(C#N)c(SCCC(=O)Nc2cccc(OC)c2)nc2c1C(=O)CC(C)(C)C2	KCNQ1 block 7 | KCNQ1 inh valid 108 | CHO Tl flux inactive | KCNQ1 ephys val inactive | KCNQ2 spec 99% | KCNQ1-KCNE1 inh 129%
CCCCOc1ccc(Cc2c(Cl)nc(SC)nc2N2CCOCC2)cc1	KCNQ1 block 7 | KCNQ1 inh valid 63.0 | CHO Tl flux inactive | KCNQ2 spec 102.0% | KCNQ1-KCNE1 inh 68.0%
O=C(NCc1nc2ccccc2[nH]1)C1=C[C@H](C2CCCCC2)C[C@H](OCc2ccc(CO)cc2)O1	none
CN(CC(=O)OCC(N)=O)S(=O)(=O)c1ccc(Cl)cc1	none
C=CCn1c(SCc2c(C)noc2C)nc2sc3c(c2c1=O)CCCC3	KCNQ1 block 7 | KCNQ1 inh valid 80 | CHO Tl flux inactive | KCNQ2 spec 90% | KCNQ1-KCNE1 inh 146%
CCc1nnc(NS(=O)(=O)c2ccc(NC(=O)CCC(=O)OC)cc2)s1	none
COc1ccc(CC(=O)Nc2cccc(-c3nnc(-c4cccc(C)c4)o3)c2)cc1OC	KCNQ1 block 10 | KCNQ1 inh valid 144.0 | CHO Tl flux 0.32 | KCNQ2 spec 131.7% | KCNQ1-KCNE1 inh 97.5%
CCCSc1nnc(NC(=O)Nc2ccc(F)cc2)s1	KCNQ1 block 8 | KCNQ1 inh valid 49.5 | CHO Tl flux inactive | KCNQ2 spec 60.3% | KCNQ1-KCNE1 inh 37.0%
O=C1NC(=O)/C(=C\c2ccccc2OCc2ccccc2)S1	none
Clc1cccc(-c2cc3nc4c(c(N5CCOCC5)n3n2)CCCC4)c1	KCNQ1 block 6, KCNK3 inh -9.1 | KCNQ1 inh valid 101 | CHO Tl flux inactive | KCNQ2 spec 78% | KCNQ1-KCNE1 inh 117%
Cc1ccc(CNC(=O)CSc2c3c(nc4cc(Cl)ccc24)CCCC3)o1	none
c1ccc(Sc2ncnc3ccccc23)cc1	none
Cn1c(=O)c2[nH]c(-c3ccccc3Cl)c(O)c2n(C)c1=O	KCNQ1 block 6 | KCNQ1 inh valid 82.0 | CHO Tl flux inactive | KCNQ2 spec inactive | KCNQ1-KCNE1 inh 97.5%
CCCn1c(CN2CCN(c3cccc(Cl)c3)CC2)nc2c1c(=O)n(C)c(=O)n2C	KCNQ1 block 7 | KCNQ1 inh valid 80.0 | CHO Tl flux inactive | KCNQ2 spec 127.3% | KCNQ1-KCNE1 inh 35.5%
O=C(Nc1cccc(F)c1)c1ccc(-c2ccccc2Cl)o1	KCNQ1 block 8 | KCNQ1 inh valid 161 | CHO Tl flux 0.31 | KCNQ2 spec 119% | KCNQ1-KCNE1 inh active
O=C(CCCc1c[nH]c2ccccc12)NCC1COc2ccccc2O1 (stereo not drawn)	KCNQ1 block 10 | KCNQ1 inh valid 62.5 | CHO Tl flux inactive | KCNQ2 spec 74.0% | KCNQ1-KCNE1 inh 78.5%
COc1cccc(-c2csc(N3CCN(C(=O)NC45CC6CC(CC(C6)C4)C5)CC3)n2)c1	KCNQ1 block 8 | KCNQ1 inh valid 102.5 | CHO Tl flux inactive | KCNQ2 spec 106.0% | KCNQ1-KCNE1 inh 136.0%
CCN(CC)CC(=O)Nc1sc(C)cc1C(=O)c1ccc(C)cc1	KCNQ1 block 7 | KCNQ1 inh valid 118 | CHO Tl flux inactive | KCNQ1 ephys val inactive | KCNQ2 spec 91% | KCNQ1-KCNE1 inh 154%
COCCn1c(C)cc(/C=C(\C#N)C(=O)OCC(=O)N(C)c2c(N)n(Cc3ccccc3)c(=O)[nH]c2=O)c1C	none
COc1cccc(C(=O)Nn2c(-c3cccs3)nc3ccccc3c2=O)c1OC	none
Brc1ccc(-c2noc3c2-c2nc(-c4ccccc4)sc2CC3)cc1	none
CC1CCN(S(=O)(=O)c2nnc(NC(=O)c3cccc(Cl)c3)s2)CC1	KCNQ1 block 9 | KCNQ1 inh valid 32 | CHO Tl flux inactive | KCNQ2 spec inactive | KCNQ1-KCNE1 inh inactive
